Measured values: ChEMBL document CHEMBL1649075, “Synthesis and biological evaluation of (6- and 7-phenyl) coumarin derivatives as selective nonsteroidal inhibitors of 17β-hydroxysteroid dehydrogenase type 1” (J Med Chem, 2011)
Active and inactive are the calls of the source. The calls are words filed in the database; no cut-off is given here.

Experiments:
17β-HSD1 (Homo sapiens) [1] = assay: Displacement of [3H]estrone human recombinant 17beta-HSD1 expressed in Escherichia coli BL21 (DE3)-RIL at 6 uM by scintillation counting in presence of NADPH
17β-HSD2 (Homo sapiens) [2] = assay: Displacement of [3H]estradiol human recombinant 17beta-HSD2 expressed in Escherichia coli BL21 (DE3)-RIL at 60 uM by scintillation counting in presence of NAD+
[3] = target: Estrogen receptor beta (Homo sapiens) (UniProt Q92731); assay: Displacement of [3H]estradiol from human recombinant ERbeta after 16 hrs by liquid scintillation counting relative to estradiol
Estrogen receptor beta (Homo sapiens), sequence (Q92731 whole entry): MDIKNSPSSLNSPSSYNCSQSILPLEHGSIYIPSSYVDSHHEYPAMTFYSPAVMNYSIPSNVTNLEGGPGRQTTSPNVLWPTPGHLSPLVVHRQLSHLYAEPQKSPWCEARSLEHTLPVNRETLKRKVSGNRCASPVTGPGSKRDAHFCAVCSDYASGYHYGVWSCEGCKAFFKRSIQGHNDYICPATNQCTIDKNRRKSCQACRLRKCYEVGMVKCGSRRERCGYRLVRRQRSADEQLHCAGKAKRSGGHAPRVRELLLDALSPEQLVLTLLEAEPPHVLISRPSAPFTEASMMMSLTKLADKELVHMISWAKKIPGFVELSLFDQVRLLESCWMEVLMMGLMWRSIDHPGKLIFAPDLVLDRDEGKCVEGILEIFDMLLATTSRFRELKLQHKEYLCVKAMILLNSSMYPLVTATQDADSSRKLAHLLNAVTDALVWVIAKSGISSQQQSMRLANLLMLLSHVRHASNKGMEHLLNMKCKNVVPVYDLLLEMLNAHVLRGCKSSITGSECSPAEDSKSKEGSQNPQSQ
Outline: (§1)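 Recombinant human ERα or ERβ (0.9 nM) was incubated with 9 nM [2,4,6,7-³H]-E2 and test compound (10^-9 to 10^-5 M) at 4 °C, for 18 h per methods (16 h per table footnote). Nonspecific binding was set with 6 μM E2. Complexes were bound to hydroxyapatite in Tris pH 7.5, washed four times, and counted by liquid scintillation. Runs were in triplicate. RBA = IC50(E2)/IC50(compound) × 100.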

17β-HSD2 (Homo sapiens) [4] = assay: Displacement of [3H]estradiol human recombinant 17beta-HSD2 expressed in Escherichia coli BL21 (DE3)-RIL at 0.6 uM by scintillation counting in presence of NAD+
[5] = target: T1, Estrogen receptor (Homo sapiens) (UniProt P03372); assay: Displacement of [3H]estradiol from human recombinant ERalpha after 16 hrs by liquid scintillation counting relative to estradiol
T1 sequence (whole entry): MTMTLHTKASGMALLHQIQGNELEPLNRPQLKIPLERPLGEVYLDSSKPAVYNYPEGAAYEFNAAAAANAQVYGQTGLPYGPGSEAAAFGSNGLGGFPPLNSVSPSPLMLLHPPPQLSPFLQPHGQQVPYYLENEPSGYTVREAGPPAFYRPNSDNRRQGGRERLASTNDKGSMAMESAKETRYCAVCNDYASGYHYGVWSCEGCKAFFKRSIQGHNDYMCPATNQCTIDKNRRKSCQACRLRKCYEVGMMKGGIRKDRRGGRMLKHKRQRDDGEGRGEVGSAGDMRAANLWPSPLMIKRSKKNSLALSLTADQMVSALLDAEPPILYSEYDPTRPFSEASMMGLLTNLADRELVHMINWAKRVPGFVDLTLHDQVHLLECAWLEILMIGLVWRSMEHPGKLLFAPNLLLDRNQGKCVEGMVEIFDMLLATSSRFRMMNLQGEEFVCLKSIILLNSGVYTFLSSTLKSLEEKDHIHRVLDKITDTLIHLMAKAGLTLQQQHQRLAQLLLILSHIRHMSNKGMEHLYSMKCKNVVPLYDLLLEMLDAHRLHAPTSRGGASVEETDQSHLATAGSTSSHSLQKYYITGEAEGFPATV
Outline: as §1

17β-HSD1 (Homo sapiens) [6] = assay: Displacement of [3H]estrone human recombinant 17beta-HSD1 expressed in Escherichia coli BL21 (DE3)-RIL at 0.6 uM by scintillation counting in presence of NADPH
17β-HSD2 (Homo sapiens) [7] = assay: Displacement of [3H]estradiol human recombinant 17beta-HSD2 expressed in Escherichia coli BL21 (DE3)-RIL at 6 uM by scintillation counting in presence of NAD+

SMILES	inhibition (17β-HSD1 (Homo sapiens) [1])	inhibition (17β-HSD1 (Homo sapiens) [6])	also measured
COc1ccc(-c2ccc3cc(C(C)=O)c(=O)oc3c2)cc1	86%	48%	inhibition (17β-HSD2 (Homo sapiens) [2]): inactive; Activity [3]: inactive; inhibition (17β-HSD2 (Homo sapiens) [4]): inactive; Activity [5]: inactive; inhibition (17β-HSD2 (Homo sapiens) [7]): inactive
O=c1ccc2cc(-c3ccc(Cl)cc3)ccc2o1	10%	inactive	–
O=c1ccc2ccc(-c3ccc(Cl)cc3)cc2o1	9%	inactive	–
CCOC(=O)c1cc2ccc(-c3ccccc3)cc2oc1=O	7%	inactive	–
CCOC(=O)c1cc2cc(-c3ccc(F)cc3)ccc2oc1=O	21%	21%	–
CCOC(=O)c1cc2ccc(-c3ccc(Cl)cc3)cc2oc1=O	inactive	inactive	–
CC(=O)c1cc2cc(-c3ccc(C)cc3)ccc2oc1=O	inactive	inactive	–
CCOC(=O)c1cc2ccc(-c3ccc(C)cc3)cc2oc1=O	9%	11%	–
CCOC(=O)c1cc2cc(-c3ccc(OC)cc3)ccc2oc1=O	7%	inactive	–
CC(=O)c1cc2ccc(-c3ccc(C)cc3)cc2oc1=O	72%	40%	inhibition (17β-HSD2 (Homo sapiens) [2]): inactive; inhibition (17β-HSD2 (Homo sapiens) [7]): inactive
CCOC(=O)c1cc2ccc(OS(=O)(=O)C(F)(F)F)cc2oc1=O	inactive	inactive	–
O=c1ccc2ccc(-c3ccccc3)cc2o1	10%	inactive	–
Cc1ccc(-c2ccc3ccc(=O)oc3c2)cc1	29%	10%	–
COc1ccc(-c2ccc3ccc(=O)oc3c2)cc1	10%	inactive	–
O=c1ccc2ccc(OS(=O)(=O)C(F)(F)F)cc2o1	9%	inactive	–
CC(=O)c1cc2ccc(-c3ccc(F)cc3)cc2oc1=O	13%	6%	–
CCOC(=O)c1cc2cc(Br)ccc2oc1=O	inactive	inactive	–
CC(=O)c1cc2ccc(OS(=O)(=O)C(F)(F)F)cc2oc1=O	100%	60%	Activity [3]: inactive; inhibition (17β-HSD2 (Homo sapiens) [4]): inactive; Activity [5]: inactive; inhibition (17β-HSD2 (Homo sapiens) [7]): inactive

SMILES	inhibition (17β-HSD1 (Homo sapiens) [1])	inhibition (17β-HSD1 (Homo sapiens) [6])	also measured
COc1ccc(-c2ccc3oc(=O)c(C(C)=O)cc3c2)cc1	inactive	inactive	–
COc1ccc(-c2ccc3oc(=O)ccc3c2)cc1	26%	7%	–
CCOC(=O)c1cc2cc(-c3ccc(Cl)cc3)ccc2oc1=O	14%	10%	–
CC(=O)c1cc2ccc(-c3ccc(Cl)cc3)cc2oc1=O	17%	12%	–
O=c1ccc2cc(Br)ccc2o1	inactive	inactive	–
O=c1ccc2cc(-c3ccccc3)ccc2o1	18%	inactive	–
CC(=O)c1cc2cc(-c3ccccc3)ccc2oc1=O	inactive	inactive	–
C[C@]12CC[C@H]3C(=CCc4cc(O)ccc43)[C@@H]1CCC2=O	–	–	RBA [3]: 1.4%; RBA [5]: 0.15%
CC(=O)c1cc2cc(-c3ccc(F)cc3)ccc2oc1=O	59%	15%	–
CCOC(=O)c1cc2ccc(-c3ccc(OC)cc3)cc2oc1=O	1%	inactive	–
CCOC(=O)c1cc2cc(-c3ccccc3)ccc2oc1=O	21%	inactive	–
CCOC(=O)c1cc2cc(-c3ccc(C)cc3)ccc2oc1=O	16%	6%	–
CC(=O)c1cc2cc(-c3ccc(Cl)cc3)ccc2oc1=O	inactive	inactive	–
O=c1ccc2ccc(-c3ccc(O)cc3)cc2o1	43%	inactive	–
Cc1ccc(-c2ccc3oc(=O)ccc3c2)cc1	inactive	inactive	–
CC(=O)c1cc2ccc(-c3ccc(O)cc3)cc2oc1=O	100%	76%	inhibition (17β-HSD2 (Homo sapiens) [2]): inactive; Activity [3]: inactive; inhibition (17β-HSD2 (Homo sapiens) [4]): inactive; Activity [5]: inactive; inhibition (17β-HSD2 (Homo sapiens) [7]): inactive
COc1ccc2cc(C(C)=O)c(=O)oc2c1	25%	23%	inhibition (17β-HSD2 (Homo sapiens) [4]): inactive; inhibition (17β-HSD2 (Homo sapiens) [7]): inactive
O=c1ccc2cc(-c3ccc(O)cc3)ccc2o1	30%	4%	–
